ChEMBL document CHEMBL1833877, “Antinociceptive properties of bergenin” (J Nat Prod, 2011)
Active and inactive are the calls of the source. No cut-off for these calls is given here.

How the values were obtained:
Format in all cases: functional, organism-based
Mus musculus [1] = assay: Antinociceptive activity in mouse assessed as inhibition of acetic acid-induced abdominal constrictions at 10 mg/kg, ip administered 40 mins before acetic acid challenge measured for 30 mins; design: dose 10 mg/kg; settings: Abdomen
Procedure, shortened: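 Dosing was ip in 2% DMSO/saline 40 min before ip acetic acid (0.8% v/v, 10 mL/kg). Writhes (abdominal contraction with hind-limb stretching) were counted over 0–30 min. n = 6 mice/group, means ± SEM, ANOVA with Tukey.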

Mus musculus [2] = assay: Antinociceptive activity against formalin-induced pain in mouse assessed as paw licking during early phase (0 to 10 mins) at 10 mg/kg, ip administered 40 mins before formalin challenge; design: dose 10 mg/kg
Procedure, shortened: (§1)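 Mice were acclimated 30 min in an observation chamber, then given 20 μL of 2.5% formalin sc into the dorsal hind paw. Dosing was ip (2% DMSO/saline vehicle) 40 min beforehand. Time spent licking the injected paw was scored over 0–10 min and 10–60 min. n = 6/group, means ± SEM, ANOVA with Tukey.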

Mus musculus [3] = assay: Antinociceptive activity against formalin-induced pain in mouse assessed as paw licking during late phase (10 to 60 mins) at 10 mg/kg, ip administered 40 mins before formalin challenge; design: dose 10 mg/kg; procedure, shortened: as §1
Mus musculus [4] = assay: Antinociceptive activity against Freund's complete adjuvant-induced paw inflammation in mouse assessed as reduction in paw edema at 2 mg/kg, ip administered 40 mins before CFA challenge measured after 6 hrs; design: dose 2 mg/kg
Procedure, shortened: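 CFA (20 μL, 1 mg/mL heat-killed M. tuberculosis) was injected sc into the right hind plantar surface. Treatment was ip in 2% DMSO/saline 40 min before. Paw volume was read by plethysmometer before and after CFA, and edema taken as the volume difference (mm3/paw). n = 6 mice/group, means ± SEM, two-way ANOVA with Bonferroni.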

Mus musculus [5] = assay: Inhibition of IL1-beta production in Freund's complete adjuvant-induced mouse at 2 mg/kg, ip administered 40 mins before CFA challenge measured after 2 hrs by ELISA; design: dose 2 mg/kg
Procedure, shortened: (§2)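 CFA was given intraplantar, with ip dosing (2% DMSO/saline vehicle) 40 min earlier. At 2 h, paw skin was taken under terminal halothane anesthesia. Tissue was extracted (100 mg/mL PBS with 0.4 M NaCl, 0.05% Tween 20 and protease inhibitors) and centrifuged at 3000g for 10 min. Supernatant was assayed by mouse ELISA, in pg/mL. n = 6/group.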

Mus musculus [6] = assay: Inhibition of TNF-alpha production in Freund's complete adjuvant-induced mouse at 2 mg/kg, ip administered 40 mins before CFA challenge measured after 2 hrs by ELISA; design: dose 2 mg/kg; procedure, shortened: as §2

## COc1ccc2c(c1)c(CC(=O)O)c(C)n2C(=O)c1ccc(Cl)cc1
Mus musculus [1]
  Activity: Active
Mus musculus [2]
  Activity: Active
Mus musculus [3]
  Activity: Active

## C[C@@H]1C[C@H]2[C@@H]3CCC4=CC(=O)C=C[C@]4(C)[C@@]3(F)[C@@H](O)C[C@]2(C)[C@@]1(O)C(=O)CO
Mus musculus [4]
  Activity: inactive
Mus musculus [5]
  inhibition: Active
Mus musculus [6]
  inhibition: Active
